From ChEMBL document CHEMBL3526074, “Effects of the CYP2B6*6 allele on catalytic properties and inhibition of CYP2B6 in vitro: implication for the mechanism of reduced efavirenz metabolism and other CYP2B6 substrates in vivo” (Drug Metab Dispos, 2012)

Experiments:
Format in all cases: ADME
[1] = Inhibition of CYP2B6 variant in human liver microsomes harboring CYP2B6*1/*6 genotype assessed as 8-hydroxyefavirenz formation using efavirenz as substrate after 15 mins by LC/MS/MS analysis
[2] = Inhibition of CYP2B6 variant in human liver microsomes harboring CYP2B6*6/*6 genotype assessed as 8-hydroxyefavirenz formation using efavirenz as substrate after 15 mins by LC/MS/MS analysis
[3] = Inhibition of CYP2B6 variant in human liver microsomes harboring CYP2B6*1/*1 genotype assessed as 8-hydroxyefavirenz formation using efavirenz as substrate after 15 mins by LC/MS/MS analysis
[4] = Drug metabolism in microsomes expressing CYP2B6.1 (unknown origin) assessed as enzyme-mediated 8-hydroxyefavirenz metabolite formation measured per pmol of P450 after 15 mins by HPLC/UV system in presence of Cyt b5 coexpression; details: human, 0.25 h
In short: (§1)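 cDNA-expressed CYP2B6.1 or CYP2B6.6 microsomes coexpressing POR and Cyt b5 (15 pmol), with efavirenz 1–200 µM, NADPH-regenerating system and pH 7.4 phosphate buffer, 15 min at 37°C. 8-hydroxyefavirenz by HPLC, rate per pmol P450. Kinetic constants from single-site Michaelis-Menten fit; three replicates, mean ± S.D.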

[5] = Drug metabolism in human liver microsomes harboring CYP2B6*6/*6 genotype assessed as CYP2B6 variant-mediated 8-hydroxyefavirenz metabolite formation measured per mg protein after 15 mins by LC/MS/MS analysis; details: 0.25 h
In short: (§2)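 Genotyped human liver microsomes (5 donors per genotype), 0.25 mg/ml, with efavirenz 1–200 µM in 200 mM potassium phosphate pH 7.4. Prewarmed 5 min at 37°C, started with NADPH-regenerating system, 15 min, stopped on ice with acetonitrile. 8-hydroxyefavirenz measured by LC/MS/MS, duplicate incubations. Km and Vmax from single-site Michaelis-Menten nonlinear fit; Clint = Vmax/Km; mean ± S.D. across 5 HLMs.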

[6] = Drug metabolism in human liver microsomes harboring CYP2B6*1/*6 genotype assessed as intrinsic clearance for CYP2B6 variant-mediated 8-hydroxyefavirenz metabolite formation measured per mg protein after 15 mins by LC/MS/MS analysis; details: 0.25 h; in short: as §2
[7] = Drug metabolism in microsomes expressing CYP2B6.1 (unknown origin) assessed as enzyme-mediated 8-hydroxyefavirenz metabolite formation after 15 mins by HPLC/UV system in absence of Cyt b5 coexpression; details: human, 0.25 h
In short: (§3)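 Microsomes with cDNA-expressed CYP2B6.1 or CYP2B6.6 plus POR, no Cyt b5 (15 pmol P450). Efavirenz 1–200 µM in 200 mM phosphate pH 7.4 with NADPH-regenerating system, 15 min at 37°C. 8-hydroxyefavirenz by HPLC, rate per pmol P450.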

[8] = Drug metabolism in human liver microsomes harboring CYP2B6*1/*1 genotype assessed as intrinsic clearance for CYP2B6 variant-mediated 8-hydroxyefavirenz metabolite formation measured per mg protein after 15 mins by LC/MS/MS analysis; details: 0.25 h; in short: as §2
[9] = Drug metabolism in human liver microsomes harboring CYP2B6*6/*6 genotype assessed as CYP2B6 variant-mediated 8-hydroxyefavirenz metabolite formation after 15 mins by LC/MS/MS analysis; details: 0.25 h; in short: as §2
[10] = Drug metabolism in human liver microsomes harboring CYP2B6*1/*1 genotype assessed as CYP2B6 variant-mediated 8-hydroxyefavirenz metabolite formation after 15 mins by LC/MS/MS analysis; details: 0.25 h; in short: as §2
[11] = Drug metabolism in microsomes expressing CYP2B6.1 (unknown origin) assessed as enzyme-mediated 8-hydroxyefavirenz metabolite formation measured per pmol of P450 after 15 mins by HPLC/UV system in absence of Cyt b5 coexpression; details: human, 0.25 h; in short: as §3
[12] = Drug metabolism in microsomes expressing CYP2B6.1 (unknown origin) assessed as enzyme-mediated 8-hydroxyefavirenz metabolite formation after 15 mins by HPLC/UV system in presence of Cyt b5 coexpression; details: human, 0.25 h; in short: as §1
[13] = Drug metabolism in human liver microsomes harboring CYP2B6*1/*6 genotype assessed as CYP2B6 variant-mediated 8-hydroxyefavirenz metabolite formation after 15 mins by LC/MS/MS analysis; details: 0.25 h; in short: as §2
[14] = Drug metabolism in human liver microsomes harboring CYP2B6*6/*6 genotype assessed as intrinsic clearance for CYP2B6 variant-mediated 8-hydroxyefavirenz metabolite formation measured per mg protein after 15 mins by LC/MS/MS analysis; details: 0.25 h; in short: as §2
[15] = Drug metabolism in microsomes expressing CYP2B6.6 (unknown origin) assessed as enzyme-mediated 8-hydroxyefavirenz metabolite formation after 15 mins by HPLC/UV system in absence of Cyt b5 coexpression; details: human, 0.25 h; in short: as §3
[16] = Drug metabolism in microsomes expressing CYP2B6.6 (unknown origin) assessed as enzyme-mediated 8-hydroxyefavirenz metabolite formation measured per pmol of P450 after 15 mins by HPLC/UV system in absence of Cyt b5 coexpression; details: human, 0.25 h; in short: as §3
[17] = Drug metabolism in microsomes expressing CYP2B6.6 (unknown origin) assessed as enzyme-mediated 8-hydroxyefavirenz metabolite formation after 15 mins by HPLC/UV system in presence of Cyt b5 coexpression; details: human, 0.25 h; in short: as §1
[18] = Drug metabolism in human liver microsomes harboring CYP2B6*1/*1 genotype assessed as CYP2B6 variant-mediated 8-hydroxyefavirenz metabolite formation measured per mg protein after 15 mins by LC/MS/MS analysis; details: 0.25 h; in short: as §2
[19] = Drug metabolism in microsomes expressing CYP2B6.6 (unknown origin) assessed as enzyme-mediated 8-hydroxyefavirenz metabolite formation measured per pmol of P450 after 15 mins by HPLC/UV system in presence of Cyt b5 coexpression; details: human, 0.25 h; in short: as §1
[20] = Drug metabolism in human liver microsomes harboring CYP2B6*1/*6 genotype assessed as CYP2B6 variant-mediated 8-hydroxyefavirenz metabolite formation measured per mg protein after 15 mins by LC/MS/MS analysis; details: 0.25 h; in short: as §2

C[C@@H](c1ncncc1F)[C@](O)(Cn1cncn1)c1ccc(F)cc1F [VORICONAZOLE]
Ki [1]: 1.55 µM | IC50 [2]: 0.16 µM | IC50 [3]: 0.4 µM

COC(=O)[C@H](c1ccccc1Cl)N1CCc2sccc2C1 [CLOPIDOGREL]
IC50 [2]: 0.05 µM | IC50 [3]: 0.14 µM

O=C1Nc2ccc(Cl)cc2[C@@](C#CC2CC2)(C(F)(F)F)O1 [EFAVIRENZ]
Vmax [4]: 1.02 pmol/min | Vmax [5]: 25 pmol/min | CLH [6]: 6.4 µL/min/mg | Km [7]: 3.2 µM | CLH [8]: 14.5 µL/min/mg | Km [9]: 24 µM | Km [10]: 11.2 µM | Vmax [11]: 1.21 pmol/min | Km [12]: 3.4 µM | Km [13]: 15.2 µM | CLH [14]: 2.4 µL/min/mg | Km [15]: 8.8 µM | Vmax [16]: 1.61 pmol/min | Km [17]: 6.2 µM | Vmax [18]: 87.1 pmol/min | Vmax [19]: 0.95 pmol/min | Vmax [20]: 100.6 pmol/min
